Data from ChEMBL document CHEMBL3588757, “Structure-based design, synthesis and biological testing of piperazine-linked bis-epipodophyllotoxin etoposide analogs” (Bioorg Med Chem, 2015).
pIC50: −log10 of the molar value.

Assays:
[1] = test system: UACC-257; test: Cytotoxicity against human UACC257 cells by SRB assay; type: functional
Method in brief: (§1)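 NCI-60 panel screen; 5-dose testing giving GI50 per cell line, plus a single 10 µM one-dose test. Method details not given beyond the NCI screen.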

[2] = test system: PC-3; test: Cytotoxicity against human PC3 cells assessed as cell growth at 5 uM by SRB assay; type: functional; conditions: read-out: Activity
[3] = test system: SK-OV-3; test: Cytotoxicity against human SKOV3 cells assessed as cell growth at 0.005 uM by SRB assay; type: functional; conditions: read-out: Activity
[4] = test system: NCI-H226; test: Cytotoxicity against human NCI-H226 cells assessed as cell growth at 50 uM by SRB assay; type: functional; conditions: read-out: Activity
[5] = test system: CAKI-1; test: Cytotoxicity against human Caki1 cells assessed as cell growth at 50 uM by SRB assay; type: functional; conditions: read-out: Activity
[6] = test system: T47D; test: Cytotoxicity against human T47D cells assessed as cell growth at 0.5 uM by SRB assay; type: functional; conditions: read-out: Activity
[7] = test system: T47D; test: Cytotoxicity against human T47D cells assessed as cell growth at 50 uM by SRB assay; type: functional; conditions: read-out: Activity
[8] = test system: RPMI-8226; test: Cytotoxicity against human RPMI8226 cells assessed as cell growth at 0.005 uM by SRB assay; type: functional; conditions: read-out: Activity
[9] = test system: OVCAR-5; test: Cytotoxicity against human OVCAR5 cells assessed as cell growth at 0.5 uM by SRB assay; type: functional; conditions: read-out: Activity
[10] = test system: HOP-92; test: Cytotoxicity against human HOP92 cells assessed as cell growth at 5 uM by SRB assay; type: functional; conditions: read-out: Activity
Method in brief: (§2)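 Measured in the NCI-60 human tumour cell line panel using five-dose testing. Growth was recorded at each dose for each cell line, and a GI50 was derived for each line.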

[11] = test system: NCI-H322M; test: Cytotoxicity against human NCI-H322M cells assessed as cell growth at 0.005 uM by SRB assay; type: functional; conditions: read-out: Activity
[12] = test system: UACC-257; test: Cytotoxicity against human UACC257 cells assessed as cell growth at 0.05 uM by SRB assay; type: functional; conditions: read-out: Activity
[13] = test system: BT-549; test: Cytotoxicity against human BT549 cells assessed as cell growth at 0.5 uM by SRB assay; type: functional; conditions: read-out: Activity
[14] = test system: HOP-62; test: Cytotoxicity against human HOP62 cells assessed as cell growth at 0.005 uM by SRB assay; type: functional; conditions: read-out: Activity; method in brief: as §2
[15] = test system: SF-539; test: Cytotoxicity against human SF539 cells assessed as cell growth at 0.05 uM by SRB assay; type: functional; conditions: read-out: Activity
[16] = test system: OVCAR-3; test: Cytotoxicity against human OVCAR3 cells assessed as cell growth at 0.05 uM by SRB assay; type: functional; conditions: read-out: Activity
[17] = test system: HL-60(TB); test: Cytotoxicity against human HL-60(TB) cells assessed as cell growth at 0.5 uM by SRB assay; type: functional; conditions: read-out: Activity; method in brief: as §2
[18] = test system: SK-MEL-5; test: Cytotoxicity against human SK-MEL-5 cells assessed as cell growth at 0.05 uM by SRB assay; type: functional; conditions: read-out: Activity
[19] = test system: PC-3; test: Cytotoxicity against human PC3 cells assessed as cell growth at 0.005 uM by SRB assay; type: functional; conditions: read-out: Activity
[20] = test system: SK-MEL-5; test: Cytotoxicity against human SK-MEL-5 cells assessed as cell growth at 50 uM by SRB assay; type: functional; conditions: read-out: Activity
[21] = test system: MCF7; test: Cytotoxicity against human MCF7 cells assessed as cell growth at 0.005 uM by SRB assay; type: functional; conditions: read-out: Activity
[22] = test system: SW-620; test: Cytotoxicity against human SW620 cells assessed as cell growth at 50 uM by SRB assay; type: functional; conditions: read-out: Activity
[23] = test system: CCRF-CEM; test: Cytotoxicity against human CCRF-CEM cells assessed as cell growth at 50 uM by SRB assay; type: functional; conditions: read-out: Activity
[24] = test system: HCT-116; test: Cytotoxicity against human HCT116 cells assessed as cell growth at 5 uM by SRB assay; type: functional; conditions: read-out: Activity; method in brief: as §2
[25] = test system: SNB-19; test: Cytotoxicity against human SNB19 cells by SRB assay; type: functional; method in brief: as §1
[26] = test system: HOP-62; test: Cytotoxicity against human HOP62 cells assessed as cell growth at 0.05 uM by SRB assay; type: functional; conditions: read-out: Activity; method in brief: as §2
[27] = test system: A498; test: Cytotoxicity against human A498 cells assessed as cell growth at 0.05 uM by SRB assay; type: functional; conditions: read-out: Activity
[28] = test system: K562; test: Cytotoxicity against human K562 cells assessed as cell growth inhibition after 72 hrs by MTS assay; type: functional, cell-based; conditions: K562, 72 h
[29] = test system: SNB-19; test: Cytotoxicity against human SNB19 cells assessed as cell growth at 0.05 uM by SRB assay; type: functional; conditions: read-out: Activity
[30] = Cytotoxicity against human Hs578T cells assessed as cell growth at 50 uM by SRB assay; type: functional; conditions: Hs-578T, read-out: Activity; method in brief: as §2
[31] = test system: NCI-H460; test: Cytotoxicity against human NCI-H460 cells assessed as cell growth at 50 uM by SRB assay; type: functional; conditions: read-out: Activity
[32] = test system: NCI-H23; test: Cytotoxicity against human NCI-H23 cells assessed as cell growth at 0.005 uM by SRB assay; type: functional; conditions: read-out: Activity
[33] = test system: SNB-75; test: Cytotoxicity against human SNB75 cells assessed as cell growth at 50 uM by SRB assay; type: functional; conditions: read-out: Activity
[34] = test system: HCC 2998; test: Cytotoxicity against human HCC2998 cells by SRB assay; type: functional; method in brief: as §2
[35] = test system: CAKI-1; test: Cytotoxicity against human Caki1 cells assessed as cell growth at 0.5 uM by SRB assay; type: functional; conditions: read-out: Activity
[36] = test system: HCT-15; test: Cytotoxicity against human HCT15 cells assessed as cell growth at 0.5 uM by SRB assay; type: functional; conditions: read-out: Activity; method in brief: as §2
[37] = test system: PC-3; test: Cytotoxicity against human PC3 cells assessed as cell growth at 0.5 uM by SRB assay; type: functional; conditions: read-out: Activity
[38] = Cytotoxicity against human Hs578T cells by SRB assay; type: functional; conditions: Hs-578T; method in brief: as §2
[39] = test system: HCT-116; test: Cytotoxicity against human HCT116 cells by SRB assay; type: functional; method in brief: as §2
[40] = test system: MCF7; test: Cytotoxicity against human MCF7 cells assessed as cell growth at 50 uM by SRB assay; type: functional; conditions: read-out: Activity
[41] = test system: RPMI-8226; test: Cytotoxicity against human RPMI8226 cells assessed as cell growth at 0.5 uM by SRB assay; type: functional; conditions: read-out: Activity
[42] = test system: CAKI-1; test: Cytotoxicity against human Caki1 cells assessed as cell growth at 0.05 uM by SRB assay; type: functional; conditions: read-out: Activity
[43] = test system: CCRF-CEM; test: Cytotoxicity against human CCRF-CEM cells assessed as cell growth at 0.5 uM by SRB assay; type: functional; conditions: read-out: Activity
[44] = test system: NCI-H226; test: Cytotoxicity against human NCI-H226 cells assessed as cell growth at 0.5 uM by SRB assay; type: functional; conditions: read-out: Activity
[45] = test system: NCI-H322M; test: Cytotoxicity against human NCI-H322M cells assessed as cell growth at 0.5 uM by SRB assay; type: functional; conditions: read-out: Activity
[46] = read-out: LC50 (the source's name)
[47] = read-out: pLC50 (the source's name) (converted)

For `COc1cc([C@@H]2c3cc4c(cc3[C@@H](NC(=O)CN3CCN(CCCCCCN5CCN(CC(=O)N[C@@H]6c7cc8c(cc7[C@@H](c7cc(OC)c(O)c(OC)c7)[C@H]7C(=O)OC[C@@H]76)OCO8)CC5)CC3)[C@H]3COC(=O)[C@H]23)OCO4)cc(OC)c1O`, the GI50 ([1]; read-out: GI50) was 18.9 µM, the CC50 [1, 46] was over 50 µM and the TGI ([1]; read-out: TGI) was over 50 µM. The GI50 ([1]; read-out: pGI50 (converted)) was 19.1 µM, the CC50 [1, 47] was over 50.1 µM and the TGI ([1]; read-out: pTGI (converted)) was over 50.1 µM. It also gave a growth at 5 µM [2] of 54%, a growth at 0.005 µM [3] of 104% and a growth at 50 µM [4] of -2%. For the same compound, the growth at 50 µM [5] was 57%, the growth at 0.5 µM [6] was 79% and the growth at 50 µM [7] was 2%. It also gave a growth at 0.005 µM [8] of 102%, a growth at 0.5 µM [9] of 86% and a growth at 5 µM [10] of 30%. For the same compound, the growth at 0.005 µM [11] was 98%, the growth at 0.05 µM [12] was 113% and the growth at 0.5 µM [13] was 62%. It also gave a growth at 0.005 µM [14] of 95%, a growth at 0.05 µM [15] of 96% and a growth at 0.05 µM [16] of 108%. It also gave a growth at 0.5 µM [17] of 60%, a growth at 0.05 µM [18] of 93% and a growth at 0.005 µM [19] of 93%. It also gave a growth at 50 µM [20] of 9%, a growth at 0.005 µM [21] of 80% and a growth at 50 µM [22] of 4%. The growth at 50 µM [23] was 7%, the growth at 5 µM [24] was 40% and the GI50 ([25]; read-out: GI50) was 1.03 µM. The CC50 [25, 46] was over 50 µM, the TGI ([25]; read-out: TGI) was over 50 µM and the GI50 ([25]; read-out: pGI50 (converted)) was 1.02 µM. For the same compound, the CC50 [25, 47] was over 50.1 µM, the TGI ([25]; read-out: pTGI (converted)) was over 50.1 µM and the growth at 0.05 µM [26] was 96%. The growth at 0.05 µM [27] was 96%, the pIC50 [28] was 7.39 and the growth at 0.05 µM [29] was 95%. The growth at 50 µM [30] was 9%, the growth at 50 µM [31] was -28% and the growth at 0.005 µM [32] was 102%. The growth at 50 µM [33] was -31%, the GI50 ([34]; read-out: GI50) was 9.47 µM and the CC50 [34, 46] was over 50 µM. For the same compound, the TGI ([34]; read-out: TGI) was 38.3 µM, the GI50 ([34]; read-out: pGI50 (converted)) was 9.55 µM and the CC50 [34, 47] was over 50.1 µM. The TGI ([34]; read-out: pTGI (converted)) was 38 µM, the growth at 0.5 µM [35] was 88% and the growth at 0.5 µM [36] was 90%. It also gave a growth at 0.5 µM [37] of 80%, a GI50 ([38]; read-out: GI50) of 8.93 µM and a CC50 [38, 46] of over 50 µM. The TGI ([38]; read-out: TGI) was over 50 µM, the GI50 ([38]; read-out: pGI50 (converted)) was 8.91 µM and the CC50 [38, 47] was over 50.1 µM. It also gave a TGI ([38]; read-out: pTGI (converted)) of over 50.1 µM, a GI50 ([39]; read-out: GI50) of 1.63 µM and a CC50 [39, 46] of over 50 µM. For the same compound, the TGI ([39]; read-out: TGI) was over 50 µM, the GI50 ([39]; read-out: pGI50 (converted)) was 1.62 µM and the CC50 [39, 47] was over 50.1 µM. The TGI ([39]; read-out: pTGI (converted)) was over 50.1 µM, the growth at 50 µM [40] was 7% and the growth at 0.5 µM [41] was 67%. The growth at 0.05 µM [42] was 93%, the growth at 0.5 µM [43] was 31% and the growth at 0.5 µM [44] was 73%. For the same compound, the growth at 0.5 µM [45] was 93%.
